Assay results published in ChEMBL document CHEMBL1833848, “New betulinic acid derivatives as potent proteasome inhibitors” (Bioorg Med Chem Lett, 2011).
Calls of active or inactive are those of the source. No cut-off for these calls is given here. Where a SMILES comes first, the peptide text is derived from it.

Assays:
[1] = Inhibition of human 20S proteasome chymotrypsin-like activity using Suc-Leu-Leu-Val-Tyr-AMC fluorogenic substrate by fluorimetry
In short: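 IC50 values are the averages of three independent experiments.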

[2] = test system: Human immunodeficiency virus 1; assay: Antiviral activity against HIV1; type: functional, organism-based
Homo sapiens [3] = species on record: Homo sapiens; assay: Inhibition of human 20S proteasome caspase-like activity using (Z)-LLE-bNA fluorogenic substrate by fluorimetry
[4] = test system: Human immunodeficiency virus 1; assay: Antiviral activity against drug-resistant HIV1 isolate; type: functional, organism-based
[5] = Inhibition of human 20S proteasome trypsin-like activity using Bz-VGR-AMC fluorogenic substrate by fluorimetry
Homo sapiens [6] = species on record: Homo sapiens; assay: Ratio of bevirimat IC50 to compound IC50 for human 20S proteasome
Homo sapiens [7] = species on record: Homo sapiens; assay: Ratio of lactacystin IC50 to compound IC50 for human 20S proteasome
Homo sapiens [8] = species on record: Homo sapiens; assay: Ratio of LLM-F IC50 to compound IC50 for human 20S proteasome

| SMILES | IC50 [1] [µM] | also measured |
| --- | --- | --- |
| CSCC[C@@H](C=O)NC(=O)[C@H](CC(C)C)NC(=O)[C@H](CC(C)C)NC(C)=O (Ac-Leu-Leu-Met-aldehyde) | 5.25 |  |
| C=C(C)[C@@H]1CC[C@]2(C(=O)O)CC[C@]3(C)[C@H](CC[C@H]4C3(C)CC[C@H]3C(C)(C)[C@@H](OC(=O)c5ccc(OC)c(OC)c5)CC[C@@]34C)[C@@H]12 (single isomer, unassigned) | > 40 |  |
| C=C(C)[C@@H]1CC[C@]2(C(=O)O)CC[C@]3(C)[C@H](CC[C@@H]4[C@@]5(C)CC[C@H](OC(=O)CC(C)(C)C(=O)O)C(C)(C)[C@@H]5CC[C@]43C)[C@@H]12 [BEVIRIMAT] | 9.2 | EC50 [2]: < 0.01 µM; inhibition (Homo sapiens [3]): inactive; EC50 [4]: < 0.01 µM; IC50 [5]: 26.3 µM |
| C=C(C)[C@@H]1CC[C@]2(C(=O)O)CC[C@]3(C)[C@H](CC[C@H]4C3(C)CC[C@H]3C(C)(C)[C@@H](OC(=O)Cc5cccc(CC(=O)O)c5)CC[C@@]34C)[C@@H]12 (single isomer, unassigned) | 1.42 | Ratio IC50 (Homo sapiens [6]): 6; Ratio IC50 (Homo sapiens [7]): 4; Ratio IC50 (Homo sapiens [8]): 4 |
| C=C(C)[C@@H]1CC[C@]2(C(=O)N[C@@H](CC(C)C)C(=O)O)CC[C@]3(C)[C@H](CC[C@H]4C3(C)CC[C@H]3C(C)(C)[C@@H](O)CC[C@@]34C)[C@@H]12 (single isomer, unassigned) | > 40 |  |
| C=C(CBr)[C@@H]1CC[C@]2(C(=O)N[C@@H](CC(C)C)C(=O)O)CC[C@]3(C)[C@H](CC[C@H]4C3(C)CC[C@H]3C(C)(C)[C@@H](O)CC[C@@]34C)[C@@H]12 (single isomer, unassigned) | 5.85 |  |
| C=C(C)[C@@H]1CC[C@]2(C(=O)O)CC[C@]3(C)[C@H](CC[C@H]4C3(C)CC[C@H]3C(C)(C)[C@@H](OC(=O)c5ccc(Br)cc5)CC[C@@]34C)[C@@H]12 (single isomer, unassigned) | > 40 |  |
| C=C(C)[C@@H]1CC[C@]2(C(=O)O)CC[C@]3(C)[C@H](CC[C@H]4C3(C)CC[C@H]3C(C)(C)[C@@H](OC(=O)COCC(=O)O)CC[C@@]34C)[C@@H]12 (single isomer, unassigned) | > 40 |  |
| C=C(COCCc1ccc(Cl)cc1)[C@@H]1CC[C@]2(C(=O)N[C@@H](CC(C)C)C(=O)O)CC[C@]3(C)[C@H](CC[C@H]4C3(C)CC[C@H]3C(C)(C)[C@@H](O)CC[C@@]34C)[C@@H]12 (single isomer, unassigned) | 1.8 | Ratio IC50 (Homo sapiens [7]): 3; Ratio IC50 (Homo sapiens [8]): 3 |
| C=C(C)[C@@H]1CC[C@]2(C(=O)O)CC[C@]3(C)[C@H](CC[C@H]4C3(C)CC[C@H]3C(C)(C)[C@@H](OC(=O)c5cc(OC)c(OC)cc5OC)CC[C@@]34C)[C@@H]12 (single isomer, unassigned) | 10.9 |  |
| C=C(COCCc1ccc(OC)cc1)[C@@H]1CC[C@]2(C(=O)N[C@@H](CC(C)C)C(=O)O)CC[C@]3(C)[C@H](CC[C@H]4C3(C)CC[C@H]3C(C)(C)[C@@H](O)CC[C@@]34C)[C@@H]12 (single isomer, unassigned) | 3.34 |  |
| C=C(COCCC)[C@@H]1CC[C@]2(C(=O)N[C@@H](CC(C)C)C(=O)O)CC[C@]3(C)[C@H](CC[C@H]4C3(C)CC[C@H]3C(C)(C)[C@@H](O)CC[C@@]34C)[C@@H]12 (single isomer, unassigned) | 3.67 |  |
| C=C(C)[C@@H]1CC[C@]2(C(=O)O)CC[C@]3(C)[C@H](CC[C@H]4C3(C)CC[C@H]3C(C)(C)[C@@H](OC(=O)c5cccc(Br)c5)CC[C@@]34C)[C@@H]12 (single isomer, unassigned) | 7.05 |  |
| C=C(COCCc1ccc(F)cc1)[C@@H]1CC[C@]2(C(=O)N[C@@H](CC(C)C)C(=O)O)CC[C@]3(C)[C@H](CC[C@H]4C3(C)CC[C@H]3C(C)(C)[C@@H](O)CC[C@@]34C)[C@@H]12 (single isomer, unassigned) | 2.4 |  |
| C=C(COCCN1CCOCC1)[C@@H]1CC[C@]2(C(=O)N[C@@H](CC(C)C)C(=O)O)CC[C@]3(C)[C@H](CC[C@H]4C3(C)CC[C@H]3C(C)(C)[C@@H](O)CC[C@@]34C)[C@@H]12 (single isomer, unassigned) | 3.13 |  |
| C=C(C)[C@@H]1CC[C@]2(C(=O)O)CC[C@]3(C)[C@H](CC[C@H]4C3(C)CC[C@H]3C(C)(C)[C@@H](OC(=O)c5ccccc5)CC[C@@]34C)[C@@H]12 (single isomer, unassigned) | 11.1 |  |
| C=C(COCCc1ccccc1)[C@@H]1CC[C@]2(C(=O)N[C@@H](CC(C)C)C(=O)O)CC[C@]3(C)[C@H](CC[C@H]4C3(C)CC[C@H]3C(C)(C)[C@@H](O)CC[C@@]34C)[C@@H]12 (single isomer, unassigned) | 2.47 |  |
| C=C(C)[C@@H]1CC[C@]2(C(=O)O)CC[C@]3(C)[C@H](CC[C@H]4C3(C)CC[C@H]3C(C)(C)[C@@H](OC(=O)C5CC=CCC5C(=O)O)CC[C@@]34C)[C@@H]12 (single isomer, unassigned) | 2.96 |  |
| C=C(C)[C@@H]1CC[C@]2(C(=O)O)CC[C@]3(C)[C@H](CC[C@H]4C3(C)CC[C@H]3C(C)(C)[C@@H](OC(=O)c5ccc6c(c5)OCO6)CC[C@@]34C)[C@@H]12 (single isomer, unassigned) | > 40 |  |
| C=C(C)[C@@H]1CC[C@]2(C(=O)O)CC[C@]3(C)[C@H](CC[C@H]4C3(C)CC[C@H]3C(C)(C)[C@@H](OC(=O)c5ccccc5Br)CC[C@@]34C)[C@@H]12 (single isomer, unassigned) | 7.99 |  |
| C=C(COCC)[C@@H]1CC[C@]2(C(=O)N[C@@H](CC(C)C)C(=O)O)CC[C@]3(C)[C@H](CC[C@H]4C3(C)CC[C@H]3C(C)(C)[C@@H](O)CC[C@@]34C)[C@@H]12 (single isomer, unassigned) | 13.2 |  |
| C=C(C)[C@@H]1CC[C@]2(C(=O)NCCCCCCCC(=O)N[C@@H](CC(C)C)[C@H](O)CC(=O)O)CC[C@]3(C)[C@H](CC[C@H]4C3(C)CC[C@H]3C(C)(C)[C@@H](O)CC[C@@]34C)[C@@H]12 (single isomer, unassigned) | > 40 |  |
| C=C(C)[C@@H]1CC[C@]2(C(=O)O)CC[C@]3(C)[C@H](CC[C@H]4C3(C)CC[C@H]3C(C)(C)[C@@H](OC(=O)c5cc(OC)c(OC)c(OC)c5)CC[C@@]34C)[C@@H]12 (single isomer, unassigned) | > 40 |  |
| C=C(COCCc1ccc(Br)cc1)[C@@H]1CC[C@]2(C(=O)N[C@@H](CC(C)C)C(=O)O)CC[C@]3(C)[C@H](CC[C@H]4C3(C)CC[C@H]3C(C)(C)[C@@H](O)CC[C@@]34C)[C@@H]12 (single isomer, unassigned) | 1.56 | Ratio IC50 (Homo sapiens [7]): 3; Ratio IC50 (Homo sapiens [8]): 3 |
